Data: ChEMBL document CHEMBL5705890, “Antitumor activity of an allosteric inhibitor of centromere-associated protein-E” (Proc Natl Acad Sci U S A, 2010)

Columns and labels:
SW684 = assay: Anticancer activity against human SW684 cells assessed as cell growth inhibition measured after 72 hrs by DAPI staining based analysis; format: functional
NCI-H716 = assay: Anticancer activity against human NCI-H716 cells assessed as cell growth inhibition measured after 72 hrs by DAPI staining based analysis; format: functional
TK-10 = assay: Anticancer activity against human TK-10 cells assessed as cell doubling measured for 72 hrs by DAPI staining based analysis; format: functional
SCC-9 = assay: Anticancer activity against human SCC-9 cells assessed as cell doubling measured for 72 hrs by DAPI staining based analysis; format: functional
BE(2)-C = assay: Anticancer activity against human BE2C cells assessed as cell doubling measured for 72 hrs by DAPI staining based analysis; format: functional
[1] = target: Centromere-associated protein E (Homo sapiens, UniProt Q02224, K184T); assay: Binding affinity to human CENP-E K184T mutant assessed as inhibition constant
Sequence of Centromere-associated protein E (Q02224 whole entry K184T): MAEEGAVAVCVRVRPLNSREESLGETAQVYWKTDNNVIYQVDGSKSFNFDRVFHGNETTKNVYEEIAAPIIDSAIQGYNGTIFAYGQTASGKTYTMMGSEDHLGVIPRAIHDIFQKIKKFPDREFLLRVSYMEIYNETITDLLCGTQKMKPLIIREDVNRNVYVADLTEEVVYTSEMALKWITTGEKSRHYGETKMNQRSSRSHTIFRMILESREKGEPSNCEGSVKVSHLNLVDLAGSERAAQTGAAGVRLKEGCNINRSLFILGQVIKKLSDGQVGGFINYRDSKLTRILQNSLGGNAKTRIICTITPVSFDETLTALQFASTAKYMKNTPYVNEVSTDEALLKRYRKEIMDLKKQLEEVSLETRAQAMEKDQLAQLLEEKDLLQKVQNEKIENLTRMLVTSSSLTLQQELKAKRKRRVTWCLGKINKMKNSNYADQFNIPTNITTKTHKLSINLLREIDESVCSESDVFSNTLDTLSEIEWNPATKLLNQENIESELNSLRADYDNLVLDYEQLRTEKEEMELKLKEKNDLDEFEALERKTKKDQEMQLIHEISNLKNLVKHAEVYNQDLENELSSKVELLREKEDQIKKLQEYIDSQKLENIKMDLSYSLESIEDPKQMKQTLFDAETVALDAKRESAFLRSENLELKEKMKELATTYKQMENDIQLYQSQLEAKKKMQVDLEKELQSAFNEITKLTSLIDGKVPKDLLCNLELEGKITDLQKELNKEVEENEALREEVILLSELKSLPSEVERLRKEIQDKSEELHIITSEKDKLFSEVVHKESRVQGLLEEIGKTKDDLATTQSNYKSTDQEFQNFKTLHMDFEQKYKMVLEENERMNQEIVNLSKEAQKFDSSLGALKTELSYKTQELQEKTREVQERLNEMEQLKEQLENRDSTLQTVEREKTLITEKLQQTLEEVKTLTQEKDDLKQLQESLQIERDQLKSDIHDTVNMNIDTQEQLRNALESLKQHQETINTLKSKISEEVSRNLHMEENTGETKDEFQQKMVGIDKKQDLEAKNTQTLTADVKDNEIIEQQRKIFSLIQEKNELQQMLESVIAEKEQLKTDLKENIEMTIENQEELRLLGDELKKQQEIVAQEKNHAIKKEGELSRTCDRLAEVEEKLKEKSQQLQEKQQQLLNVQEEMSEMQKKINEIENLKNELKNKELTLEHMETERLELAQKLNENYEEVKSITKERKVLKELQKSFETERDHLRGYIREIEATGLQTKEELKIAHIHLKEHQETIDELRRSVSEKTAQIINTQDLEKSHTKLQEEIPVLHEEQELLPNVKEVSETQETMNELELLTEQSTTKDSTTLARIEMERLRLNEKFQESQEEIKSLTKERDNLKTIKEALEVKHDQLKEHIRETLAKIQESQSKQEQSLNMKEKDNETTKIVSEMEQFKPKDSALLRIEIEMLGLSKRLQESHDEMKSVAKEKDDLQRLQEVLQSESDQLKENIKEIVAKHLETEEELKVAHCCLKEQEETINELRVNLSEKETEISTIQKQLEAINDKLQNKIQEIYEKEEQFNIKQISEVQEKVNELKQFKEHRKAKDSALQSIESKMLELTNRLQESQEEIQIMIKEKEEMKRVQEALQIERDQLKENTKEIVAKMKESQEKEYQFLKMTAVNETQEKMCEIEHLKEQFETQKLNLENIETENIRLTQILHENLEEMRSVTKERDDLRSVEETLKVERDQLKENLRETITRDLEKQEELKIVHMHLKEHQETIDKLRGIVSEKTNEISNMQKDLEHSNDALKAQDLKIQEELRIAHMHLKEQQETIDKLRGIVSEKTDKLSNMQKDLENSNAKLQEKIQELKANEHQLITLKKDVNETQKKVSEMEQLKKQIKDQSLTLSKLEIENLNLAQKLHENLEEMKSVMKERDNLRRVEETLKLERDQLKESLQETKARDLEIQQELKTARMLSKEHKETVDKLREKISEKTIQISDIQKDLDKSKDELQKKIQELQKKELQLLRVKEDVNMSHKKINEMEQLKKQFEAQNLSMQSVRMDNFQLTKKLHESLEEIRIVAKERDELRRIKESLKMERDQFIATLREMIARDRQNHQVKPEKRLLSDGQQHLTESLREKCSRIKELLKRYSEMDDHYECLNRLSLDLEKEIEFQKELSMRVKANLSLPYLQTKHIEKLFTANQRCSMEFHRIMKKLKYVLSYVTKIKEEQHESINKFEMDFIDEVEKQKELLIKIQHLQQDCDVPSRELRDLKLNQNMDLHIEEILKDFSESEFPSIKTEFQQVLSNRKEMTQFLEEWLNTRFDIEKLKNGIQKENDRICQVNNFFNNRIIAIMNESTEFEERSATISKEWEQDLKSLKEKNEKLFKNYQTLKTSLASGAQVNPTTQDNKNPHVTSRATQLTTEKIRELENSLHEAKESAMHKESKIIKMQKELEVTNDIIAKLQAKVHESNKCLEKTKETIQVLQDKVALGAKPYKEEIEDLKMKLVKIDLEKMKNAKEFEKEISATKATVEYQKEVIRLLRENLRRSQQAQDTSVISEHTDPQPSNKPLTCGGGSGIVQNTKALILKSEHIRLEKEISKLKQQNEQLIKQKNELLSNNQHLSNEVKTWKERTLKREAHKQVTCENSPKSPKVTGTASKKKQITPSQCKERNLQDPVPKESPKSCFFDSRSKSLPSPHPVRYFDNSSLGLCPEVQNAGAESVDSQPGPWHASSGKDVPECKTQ

SW948 = assay: Anticancer activity against human SW948 cells assessed as cell doubling measured for 72 hrs by DAPI staining based analysis; format: functional
CAL-62 = assay: Anticancer activity against human CAL-62 cells assessed as cell growth inhibition measured after 72 hrs by DAPI staining based analysis; format: functional
How it was run: (§1)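 Cells were seeded, and DNA content at 24 h after seeding (T0) was read by imaging of fixed, DAPI-stained cells. Cells were then exposed to a range of drug concentrations for a further 72 h (T72) and DNA content was read again. T72 values were normalized to T0, and GI50 was taken from curve fits as the concentration giving 50% growth inhibition relative to T0 and Ymax.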

SCC-25 = assay: Anticancer activity against human SCC-25 cells assessed as cell doubling measured for 72 hrs by DAPI staining based analysis; format: functional
GCT [2] = assay: Anticancer activity against human GCT cells assessed as cell growth inhibition measured after 72 hrs by DAPI staining based analysis; format: functional
How it was run: (§2)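 Cells seeded, DAPI-stained DNA content of fixed cells read by imaging 24 h after seeding (T0), and again after a further 72 h exposure to a range of drug concentrations (T72). T72 values were normalized to T0. Curve fits gave the concentration producing 50% growth inhibition relative to T0 and Ymax (GI50).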

DoTc2-4510 = assay: Anticancer activity against human DoTc2-4510 cells assessed as cell growth inhibition measured after 72 hrs by DAPI staining based analysis; format: functional; how it was run: as §2
J82 = assay: Anticancer activity against human J82 cells assessed as cell doubling measured for 72 hrs by DAPI staining based analysis; format: functional
[3] = Anticancer activity against human SCC-13 cells assessed as cell growth inhibition measured after 72 hrs by DAPI staining based analysis; format: functional
[4] = Anticancer activity against human MV-522 cells assessed as cell growth inhibition measured after 72 hrs by DAPI staining based analysis; format: functional; conditions: MV522
LS-1034 = assay: Anticancer activity against human LS1034 cells assessed as cell doubling measured for 72 hrs by DAPI staining based analysis; format: functional
[5] = Anticancer activity against human MV-522 cells assessed as cell doubling measured for 72 hrs by DAPI staining based analysis; format: functional
SK-MEL3 = assay: Anticancer activity against human SK-MEL3 cells assessed as cell growth inhibition measured after 72 hrs by DAPI staining based analysis; format: functional
CAL-27 = assay: Anticancer activity against human CAL-27 cells assessed as cell doubling measured for 72 hrs by DAPI staining based analysis; format: functional
A 172 = assay: Anticancer activity against human A-172 cells assessed as cell growth inhibition measured after 72 hrs by DAPI staining based analysis; format: functional
How it was run: (§3)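 Cells were seeded and, after 24 h, DNA content was read as T0. Cells were then exposed to varying drug concentrations for a further 72 h (T72). Fixed cells were DAPI-stained and DNA content measured by automated imaging. T72 values were normalized to T0. GI50 is the concentration giving 50% growth inhibition between T0 and Ymax, obtained by curve fitting.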

NCI-H520 = assay: Anticancer activity against human NCI-H520 cells assessed as cell growth inhibition measured after 72 hrs by DAPI staining based analysis; format: functional
MDA-MB-231 = assay: Anticancer activity against human MDA-MB-231 cells assessed as cell doubling measured for 72 hrs by DAPI staining based analysis; format: functional
[6] = Anticancer activity against human BM-1604 cells assessed as cell doubling measured for 72 hrs by DAPI staining based analysis; format: functional
MCF7 = assay: Anticancer activity against human MCF7 cells assessed as cell growth inhibition measured after 72 hrs by DAPI staining based analysis; format: functional
HeLa = assay: Anticancer activity against human HeLa cells assessed as cell growth inhibition measured after 72 hrs by DAPI staining based analysis; format: functional
NCI-H460 = assay: Anticancer activity against human NCI-H460 cells assessed as cell doubling measured for 72 hrs by DAPI staining based analysis; format: functional
GCT [7] = assay: Anticancer activity against human GCT cells assessed as cell doubling measured for 72 hrs by DAPI staining based analysis; format: functional
[8] = Anticancer activity against human MT-3 cells assessed as cell growth inhibition measured after 72 hrs by DAPI staining based analysis; format: functional
[9] = Anticancer activity against human KPL-1 cells assessed as cell growth inhibition measured after 72 hrs by DAPI staining based analysis; format: functional
NCI-H508 = assay: Anticancer activity against human NCI-H508 cells assessed as cell doubling measured for 72 hrs by DAPI staining based analysis; format: functional
NCI-H82 = assay: Anticancer activity against human NCI-H82 cells assessed as cell growth inhibition measured after 72 hrs by DAPI staining based analysis; format: functional
NCI/ADR-RES = assay: Anticancer activity against human NCI/ADR-RES cells assessed as cell doubling measured for 72 hrs by DAPI staining based analysis; format: functional
DLD-1 = assay: Anticancer activity against human DLD-1 cells assessed as cell growth inhibition measured after 72 hrs by DAPI staining based analysis; format: functional; how it was run: as §2
HT-29 = assay: Anticancer activity against human HT-29 cells assessed as cell growth inhibition measured after 72 hrs by DAPI staining based analysis; format: functional
ACHN = assay: Anticancer activity against human ACHN cells assessed as cell growth inhibition measured after 72 hrs by DAPI staining based analysis; format: functional; how it was run: as §3
A-375 = assay: Anticancer activity against human A-375 cells assessed as cell doubling measured for 72 hrs by DAPI staining based analysis; format: functional
G-401 = assay: Anticancer activity against human G-401 cells assessed as cell growth inhibition measured after 72 hrs by DAPI staining based analysis; format: functional; how it was run: as §2
[10] = Anticancer activity against human A7 cells assessed as cell growth inhibition measured after 72 hrs by DAPI staining based analysis; format: functional; how it was run: as §3
SK-N-AS = assay: Anticancer activity against human SK-N-AS cells assessed as cell growth inhibition measured after 72 hrs by DAPI staining based analysis; format: functional
SCC-15 = assay: Anticancer activity against human SCC-15 cells assessed as cell doubling measured for 72 hrs by DAPI staining based analysis; format: functional
SNU-423 = assay: Anticancer activity against human SNU-423 cells assessed as cell growth inhibition measured after 72 hrs by DAPI staining based analysis; format: functional
CAKI-2 = assay: Anticancer activity against human CAKI-2 cells assessed as cell growth inhibition measured after 72 hrs by DAPI staining based analysis; format: functional; how it was run: as §1

With CC(C)Oc1ccc(C(=O)N[C@H](CNC(=O)CN(C)C)Cc2ccc(-c3cn4cccc([C@H](C)O)c4n3)cc2)cc1Cl [GSK-923295A] the GI50 (SW684) was 5020 nM, the GI50 (NCI-H716) was 174 nM and the Activity (TK-10) was 1.94. For the same molecule, the Activity (SCC-9) was 1.95, the Activity (BE(2)-C) was 2.28 and the Ki [1] was 12 nM. For the same molecule, the Activity (SW948) was 1.9, the GI50 (CAL-62) was 30 nM and the Activity (SCC-25) was 2.99. The GI50 (GCT [2]) was 23 nM, the GI50 (DoTc2-4510) was 33 nM and the Activity (J82) was 2.04. It also gave a GI50 [3] of 58 nM, a GI50 [4] of 48 nM and an Activity (LS-1034) of 1.73. For the same molecule, the Activity [5] was 2.81, the GI50 (SK-MEL3) was 30 nM and the Activity (CAL-27) was 2.55. For the same molecule, the GI50 (A 172) was 27 nM, the GI50 (NCI-H520) was 34 nM and the Activity (MDA-MB-231) was 2.32. It also gave an Activity [6] of 2.38, a GI50 (MCF7) of 29 nM and a GI50 (HeLa) of 20 nM. For the same molecule, the Activity (NCI-H460) was 3.86, the Activity (GCT [7]) was 2.3 and the GI50 [8] was 41 nM. It also gave a GI50 [9] of 31 nM, an Activity (NCI-H508) of 3.01 and a GI50 (NCI-H82) of 18 nM. For the same molecule, the Activity (NCI/ADR-RES) was 2.47, the GI50 (DLD-1) was 60 nM and the GI50 (HT-29) was 14 nM. The GI50 (ACHN) was 61 nM, the Activity (A-375) was 3.04 and the GI50 (G-401) was 26 nM. For the same molecule, the GI50 [10] was 40 nM, the GI50 (SK-N-AS) was 38 nM and the Activity (SCC-15) was 2.38. It also gave a GI50 (SNU-423) of 34 nM and a GI50 (CAKI-2) of 25 nM.
